These results are taken from ChEMBL document CHEMBL4325852, “Design, synthesis, and discovery of ocotillol-type amide derivatives as orally available modulators of P-glycoprotein-mediated multidrug resistance” (Eur J Med Chem, 2019).

Type in all cases: cell-based
A short description of data set [1]: Cytotoxicity against human KBV cells assessed as cell survival at 10 uM after 72 hrs by MTT assay relative to control. The note with it: read-out: Survival. In outline: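 KBV (Pgp-overexpressing MDR line) grown in DMEM/10% FCS, kept in 10 nM paclitaxel; seeded, compound (DMSO stock) added next day, 72 h; MTT 2 h, formazan in DMSO, A570 gives survival vs DMSO solvent control; n = 1-3 independent experiments, mean ± SD.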

In data set [2] the target is T1, ATP-dependent translocase ABCB1 (Homo sapiens, UniProt P08183). Nature of the data set: Reversal of P-gp-mediated multidrug resistance in human KBV cells assessed as potentiation of paclitaxel-induced cytotoxicity by measuring cell survival at 10 uM after 72 hrs by MTT assay (reference value: 104 +/- 8%). For orientation: Formazan colour is commonly taken as a measure of viable cells.
T1 sequence (P08183 whole entry): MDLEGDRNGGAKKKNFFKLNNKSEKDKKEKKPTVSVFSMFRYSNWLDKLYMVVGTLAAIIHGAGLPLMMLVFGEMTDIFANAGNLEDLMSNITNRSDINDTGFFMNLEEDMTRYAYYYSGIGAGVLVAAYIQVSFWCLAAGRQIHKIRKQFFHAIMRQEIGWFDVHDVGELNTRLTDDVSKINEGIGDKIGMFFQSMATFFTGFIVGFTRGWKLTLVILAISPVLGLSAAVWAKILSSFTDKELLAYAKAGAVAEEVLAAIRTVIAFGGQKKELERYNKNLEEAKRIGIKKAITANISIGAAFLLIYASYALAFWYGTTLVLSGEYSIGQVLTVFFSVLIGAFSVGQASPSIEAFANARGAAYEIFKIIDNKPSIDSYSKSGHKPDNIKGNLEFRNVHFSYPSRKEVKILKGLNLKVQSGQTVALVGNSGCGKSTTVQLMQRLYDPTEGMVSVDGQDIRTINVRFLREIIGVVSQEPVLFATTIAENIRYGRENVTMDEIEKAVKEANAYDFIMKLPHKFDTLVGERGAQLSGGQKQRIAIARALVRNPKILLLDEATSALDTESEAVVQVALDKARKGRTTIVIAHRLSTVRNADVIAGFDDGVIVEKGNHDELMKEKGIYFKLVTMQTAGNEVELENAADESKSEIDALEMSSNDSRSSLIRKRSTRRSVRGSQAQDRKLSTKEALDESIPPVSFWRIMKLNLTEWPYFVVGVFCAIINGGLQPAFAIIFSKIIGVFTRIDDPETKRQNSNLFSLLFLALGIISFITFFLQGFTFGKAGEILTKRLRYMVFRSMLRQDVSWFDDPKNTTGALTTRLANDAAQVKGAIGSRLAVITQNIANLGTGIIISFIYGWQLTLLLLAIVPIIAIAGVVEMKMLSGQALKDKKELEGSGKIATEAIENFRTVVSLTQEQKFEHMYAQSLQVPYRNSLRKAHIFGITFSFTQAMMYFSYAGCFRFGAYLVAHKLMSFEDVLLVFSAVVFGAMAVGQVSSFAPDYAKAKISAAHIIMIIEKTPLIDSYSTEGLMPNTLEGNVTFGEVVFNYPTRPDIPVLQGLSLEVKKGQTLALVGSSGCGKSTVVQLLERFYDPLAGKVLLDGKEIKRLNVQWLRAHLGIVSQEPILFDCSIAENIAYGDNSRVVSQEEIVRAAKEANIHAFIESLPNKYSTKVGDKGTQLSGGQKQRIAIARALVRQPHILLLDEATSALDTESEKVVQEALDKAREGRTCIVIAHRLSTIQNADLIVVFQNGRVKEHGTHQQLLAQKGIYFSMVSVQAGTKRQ

The target in data set [3] is T1, ATP-dependent translocase ABCB1. Nature of the data set: Reversal of P-gp-mediated multidrug resistance in human KBV cells assessed as potentiation of paclitaxel-induced cytotoxicity by measuring cell survival at 5 uM after 72 hrs by MTT assay (reference value: 104 +/- 8%).

The structures appear in SMILES notation.

On to `CC(C)(O)[C@H]1CC[C@@](C)([C@H]2CC[C@]3(C)[C@@H]2[C@H](O)C[C@@H]2[C@@]4(C)CC[C@H](NC(=O)CCCCCCCN)C(C)(C)[C@@H]4CC[C@]23C)O1`, for which the viability at 72 h, 10 µM in data set [1] worked out at 80%. Also, the Survival in data set [2] came to 38%; in data set [3], 84%.
For the molecule `CC(C)(O)[C@@H]1CC[C@@](C)([C@H]2CC[C@]3(C)[C@@H]2[C@H](O)C[C@@H]2[C@@]4(C)CC[C@H](O)C(C)(C)[C@@H]4CC[C@]23C)O1`, in data set [1], the viability at 72 h, 10 µM was determined as 111%. Also, the Survival in data set [2] is 104%.
Regarding `CC(C)(C)OC(=O)NCCCCCCCC(=O)N[C@H]1CC[C@]2(C)[C@H]3C[C@@H](O)[C@@H]4[C@@H]([C@]5(C)CC[C@@H](C(C)(C)O)O5)CC[C@@]4(C)[C@]3(C)CC[C@H]2C1(C)C`, in data set [1], the viability at 72 h, 10 µM was determined as 111%. The Survival in data set [2] is 41%; in data set [3], 54%.
Taken in the same sequence, the figures for `CC(C)(C)OC(=O)NCCCCCC(=O)N[C@H]1CC[C@]2(C)[C@H]3C[C@@H](O)[C@@H]4[C@@H]([C@]5(C)CC[C@@H](C(C)(C)O)O5)CC[C@@]4(C)[C@]3(C)CC[C@H]2C1(C)C` were 79%, 40% and 65%.
On the same counts, the results for `CCCC(=O)N[C@H]1CC[C@]2(C)[C@H]3C[C@@H](O)[C@@H]4[C@@H]([C@]5(C)CC[C@H](C(C)(C)O)O5)CC[C@@]4(C)[C@]3(C)CC[C@H]2C1(C)C` are 103%, 55% and 89%.
In the case of `CC(C)(C)OC(=O)NCC(=O)N[C@H]1CC[C@]2(C)[C@H]3C[C@@H](O)[C@@H]4[C@@H]([C@]5(C)CC[C@@H](C(C)(C)O)O5)CC[C@@]4(C)[C@]3(C)CC[C@H]2C1(C)C`, in data set [1], the viability at 72 h, 10 µM came to 96%. The Survival came out at 42% in data set [2] and 61% in data set [3].
On to `CC(C)(O)[C@H]1CC[C@@](C)([C@H]2CC[C@]3(C)[C@@H]2[C@H](O)C[C@@H]2[C@@]4(C)CC[C@H](NC(=O)CN)C(C)(C)[C@@H]4CC[C@]23C)O1`, for which the viability at 72 h, 10 µM in data set [1] was determined as 103%. Moreover, the Survival in data set [2] is 49%; in data set [3], 99%.
With `CC(C)(O)[C@@H]1CC[C@@](C)([C@H]2CC[C@]3(C)[C@@H]2[C@H](O)C[C@@H]2[C@@]4(C)CC[C@H](NC(=O)c5ccccc5O)C(C)(C)[C@@H]4CC[C@]23C)O1`, the viability at 72 h, 10 µM in data set [1] turned out to be 96%. Moreover, the Survival is given as 36% in data set [2] and 61% in data set [3].
Regarding `CC(C)(O)[C@H]1CC[C@@](C)([C@H]2CC[C@]3(C)[C@@H]2[C@H](O)C[C@@H]2[C@@]4(C)CC[C@H](O)C(C)(C)[C@@H]4CC[C@]23C)O1`, the viability at 72 h, 10 µM in data set [1] turned out to be 94%. Also, the Survival in data set [2] was determined as 95%.
Regarding `CC(C)(O)[C@H]1CC[C@@](C)([C@H]2CC[C@]3(C)[C@@H]2[C@H](O)C[C@@H]2[C@@]4(C)CC[C@H](NC(=O)c5ccccc5)C(C)(C)[C@@H]4CC[C@]23C)O1`, in data set [1], the viability at 72 h, 10 µM is 101%. Moreover, the Survival worked out at 39% in data set [2] and 59% in data set [3].
Regarding `CC(C)(O)[C@@H]1CC[C@@](C)([C@H]2CC[C@]3(C)[C@@H]2[C@H](O)C[C@@H]2[C@@]4(C)CC[C@H](N)C(C)(C)[C@@H]4CC[C@]23C)O1`, the viability at 72 h, 10 µM in data set [1] worked out at 91%. In addition, the Survival turned out to be 88% in data set [2] and 102% in data set [3].
With `CC(C)(O)[C@H]1CC[C@@](C)([C@H]2CC[C@]3(C)[C@@H]2[C@H](O)C[C@@H]2[C@@]4(C)CC[C@H](NC(=O)c5ccccc5C(=O)O)C(C)(C)[C@@H]4CC[C@]23C)O1`, in data set [1], the viability at 72 h, 10 µM was 105%. Also, the Survival in data set [2] came to 85%; in data set [3], 96%.
Consider `CC(C)(O)[C@H]1CC[C@@](C)([C@H]2CC[C@]3(C)[C@@H]2[C@H](O)C[C@@H]2[C@@]4(C)CC[C@H](NC(=O)CCCN)C(C)(C)[C@@H]4CC[C@]23C)O1`, for which the viability at 72 h, 10 µM in data set [1] turned out to be 77%. Also, the Survival in data set [2] was 85%; in data set [3], 100%.
On to `CC(C)(O)[C@@H]1CC[C@@](C)([C@H]2CC[C@]3(C)[C@@H]2[C@H](O)C[C@@H]2[C@@]4(C)CC[C@H](NC(=O)c5ccccc5)C(C)(C)[C@@H]4CC[C@]23C)O1`, for which the viability at 72 h, 10 µM in data set [1] was 116%. Further, the Survival in data set [2] is listed as 48%; in data set [3], 90%.
For `CC(C)(O)[C@H]1CC[C@@](C)([C@H]2CC[C@]3(C)[C@@H]2[C@H](O)C[C@@H]2[C@@]4(C)CC[C@H](NC(=O)c5ccccc5O)C(C)(C)[C@@H]4CC[C@]23C)O1`, the viability at 72 h, 10 µM in data set [1] worked out at 100%. Further, the results for the Survival in data set [2] and in data set [3] were 40% and 51%, respectively.
For the molecule `CC(C)(O)[C@@H]1CC[C@@](C)([C@H]2CC[C@]3(C)[C@@H]2[C@H](O)C[C@@H]2[C@@]4(C)CC[C@H](NC(=O)CN)C(C)(C)[C@@H]4CC[C@]23C)O1`, in data set [1], the viability at 72 h, 10 µM was determined as 90%. Moreover, the values for the Survival in data set [2] and in data set [3] were 115% and 98%, respectively.
With `CC(C)(C)OC(=O)NCC(=O)N[C@H]1CC[C@]2(C)[C@H]3C[C@@H](O)[C@@H]4[C@@H]([C@]5(C)CC[C@H](C(C)(C)O)O5)CC[C@@]4(C)[C@]3(C)CC[C@H]2C1(C)C`, the viability at 72 h, 10 µM in data set [1] was 95%. In addition, the Survival in data set [2] was found to be 42%; in data set [3] it was 48%.
For the molecule `CC(C)(O)[C@@H]1CC[C@@](C)([C@H]2CC[C@]3(C)[C@@H]2[C@H](O)C[C@@H]2[C@@]4(C)CC[C@H](NC(=O)c5cccnc5)C(C)(C)[C@@H]4CC[C@]23C)O1`, in data set [1], the viability at 72 h, 10 µM stood at 91%. In addition, the Survival in data set [2] amounted to 61%; in data set [3], 115%.
With `CC(C)(O)[C@H]1CC[C@@](C)([C@H]2CC[C@]3(C)[C@@H]2[C@H](O)C[C@@H]2[C@@]4(C)CC[C@H](NC(=O)CCCCCN)C(C)(C)[C@@H]4CC[C@]23C)O1`, in data set [1], the viability at 72 h, 10 µM turned out to be 86%. Also, the Survival in data set [2] and in data set [3] was 91% each time.
Regarding `CC(C)(C)OC(=O)NCCCCCCCC(=O)N[C@H]1CC[C@]2(C)[C@H]3C[C@@H](O)[C@@H]4[C@@H]([C@]5(C)CC[C@H](C(C)(C)O)O5)CC[C@@]4(C)[C@]3(C)CC[C@H]2C1(C)C`, in data set [1], the viability at 72 h, 10 µM amounted to 106%. Moreover, the Survival is recorded as 39% in data set [2] and 54% in data set [3].
With `CC(C)(O)[C@@H]1CC[C@@](C)([C@H]2CC[C@]3(C)[C@@H]2[C@H](O)C[C@@H]2[C@@]4(C)CC[C@H](NC(=O)CCCN)C(C)(C)[C@@H]4CC[C@]23C)O1`, in data set [1], the viability at 72 h, 10 µM was 105%. Besides, the Survival stood at 102% in data set [2] and 111% in data set [3].
On to `CCCCCC(=O)N[C@H]1CC[C@]2(C)[C@H]3C[C@@H](O)[C@@H]4[C@@H]([C@]5(C)CC[C@H](C(C)(C)O)O5)CC[C@@]4(C)[C@]3(C)CC[C@H]2C1(C)C`, for which, in data set [1], the viability at 72 h, 10 µM was 101%. Further, the Survival in data set [2] is reported as 43%; in data set [3], 69%.
Turning to `CCCCCCCC(=O)N[C@H]1CC[C@]2(C)[C@H]3C[C@@H](O)[C@@H]4[C@@H]([C@]5(C)CC[C@H](C(C)(C)O)O5)CC[C@@]4(C)[C@]3(C)CC[C@H]2C1(C)C`, in data set [1], the viability at 72 h, 10 µM was 70%. In addition, the Survival in data set [2] was determined as 39%; in data set [3] it was 56%.
In the case of `CC(C)(C)OC(=O)NCCCC(=O)N[C@H]1CC[C@]2(C)[C@H]3C[C@@H](O)[C@@H]4[C@@H]([C@]5(C)CC[C@H](C(C)(C)O)O5)CC[C@@]4(C)[C@]3(C)CC[C@H]2C1(C)C`, the viability at 72 h, 10 µM in data set [1] was found to be 67%. The results for the Survival in data set [2] and in data set [3] were 34% and 48%, respectively.
Consider `CC(C)(O)[C@H]1CC[C@@](C)([C@H]2CC[C@]3(C)[C@@H]2[C@H](O)C[C@@H]2[C@@]4(C)CC[C@H](NC(=O)c5ccc(N)cc5)C(C)(C)[C@@H]4CC[C@]23C)O1`, for which, in data set [1], the viability at 72 h, 10 µM was determined as 75%. Further, the Survival in data set [2] is listed as 47%; in data set [3], 77%.
In the case of `CC(C)(O)[C@@H]1CC[C@@](C)([C@H]2CC[C@]3(C)[C@@H]2[C@H](O)C[C@@H]2[C@@]4(C)CC[C@H](NC(=O)CCCCCN)C(C)(C)[C@@H]4CC[C@]23C)O1`, the viability at 72 h, 10 µM in data set [1] came out at 79%. Besides, the Survival came to 101% in data set [2] and 105% in data set [3].
On to `CC(C)(C)OC(=O)NCCCC(=O)N[C@H]1CC[C@]2(C)[C@H]3C[C@@H](O)[C@@H]4[C@@H]([C@]5(C)CC[C@@H](C(C)(C)O)O5)CC[C@@]4(C)[C@]3(C)CC[C@H]2C1(C)C`, for which the viability at 72 h, 10 µM in data set [1] was 94%. The Survival in data set [2] was found to be 44%; in data set [3], 90%.
For `CCCCCC(=O)N[C@H]1CC[C@]2(C)[C@H]3C[C@@H](O)[C@@H]4[C@@H]([C@]5(C)CC[C@@H](C(C)(C)O)O5)CC[C@@]4(C)[C@]3(C)CC[C@H]2C1(C)C`, the viability at 72 h, 10 µM in data set [1] is 98%. For the same molecule, the Survival amounted to 44% in data set [2] and 78% in data set [3].
